Converted amounts (≈) assume the structure as drawn.
What was measured:
Type in all cases: functional, cell-based
[1] = Cytotoxicity against human 514L cells after 4 days by modified propidium iodide monolayer assay; conditions: 96 h
Method in brief: (§1)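 Part of a 36-line human tumor cell panel. Proliferation inhibition was measured over a range of concentrations, and an IC50 was derived for each cell line from its concentration–response.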

[2] = Cytotoxicity against human 462NL cells after 4 days by modified propidium iodide monolayer assay; conditions: 96 h; method in brief: as §1
[3] = Cytotoxicity against human 899L cells after 4 days by modified propidium iodide monolayer assay; conditions: 96 h; method in brief: as §1
[4] = Cytotoxicity against human 529L cells after 4 days by modified propidium iodide monolayer assay; conditions: 96 h; method in brief: as §1
[5] = Cytotoxicity against human 536L cells after 4 days by modified propidium iodide monolayer assay; conditions: 96 h; method in brief: as §1
[6] = Cytotoxicity against human 1619L cells after 4 days by modified propidium iodide monolayer assay; conditions: 96 h; method in brief: as §1
HT-29 = assay: Cytotoxicity against human HT29 cells after 4 days by modified propidium iodide monolayer assay; conditions: HT-29, 96 h; method in brief: as §1
[7] = Cytotoxicity against human 526L cells after 4 days by modified propidium iodide monolayer assay; conditions: 96 h; method in brief: as §1
[8] = Cytotoxicity against human 1121L cells after 4 days by modified propidium iodide monolayer assay; conditions: 96 h; method in brief: as §1
[9] = Cytotoxicity against human 1752L cells after 4 days by modified propidium iodide monolayer assay; conditions: 96 h; method in brief: as §1
[10] = Cytotoxicity against human 629L cells after 4 days by modified propidium iodide monolayer assay; conditions: 96 h; method in brief: as §1
[11] = Cytotoxicity against human 1218L cells after 4 days by modified propidium iodide monolayer assay; conditions: 96 h; method in brief: as §1
[12] = Cytotoxicity against human 393NL cells after 4 days by modified propidium iodide monolayer assay; conditions: 96 h; method in brief: as §1
LNCaP = assay: Cytotoxicity against human LNCAP cells after 4 days by modified propidium iodide monolayer assay; conditions: 96 h; method in brief: as §1
[13] = Cytotoxicity against human 1657L cells after 4 days by modified propidium iodide monolayer assay; conditions: 96 h; method in brief: as §1
PANC-1 = assay: Cytotoxicity against human PANC1 cells after 4 days by modified propidium iodide monolayer assay; conditions: PANC-1, 96 h; method in brief: as §1
[14] = Cytotoxicity against human 1138L cells after 4 days by modified propidium iodide monolayer assay; conditions: 96 h; method in brief: as §1
[15] = Cytotoxicity against human 486L cells after 4 days by modified propidium iodide monolayer assay; conditions: 96 h; method in brief: as §1
[16] = Cytotoxicity against human 394NL cells after 4 days by modified propidium iodide monolayer assay; conditions: 96 h; method in brief: as §1
NCI-H460 = assay: Cytotoxicity against human H460 cells after 4 days by modified propidium iodide monolayer assay; conditions: NCI-H460, 96 h; method in brief: as §1
DU-145 = assay: Cytotoxicity against human DU145 cells after 4 days by modified propidium iodide monolayer assay; conditions: DU-145, 96 h; method in brief: as §1
[17] = Cytotoxicity against human 289L cells after 4 days by modified propidium iodide monolayer assay; conditions: 96 h; method in brief: as §1
[18] = Cytotoxicity against human 276L cells after 4 days by modified propidium iodide monolayer assay; conditions: 96 h; method in brief: as §1
[19] = Cytotoxicity against human 251L cells after 4 days by modified propidium iodide monolayer assay; conditions: 96 h; method in brief: as §1
[20] = Cytotoxicity against human 498NL cells after 4 days by modified propidium iodide monolayer assay; conditions: 96 h; method in brief: as §1
HCT-116 = assay: Cytotoxicity against human HCT116 cells after 4 days by modified propidium iodide monolayer assay; conditions: HCT-116, 96 h; method in brief: as §1
CWR22R = assay: Cytotoxicity against human 22RV1 cells after 4 days by modified propidium iodide monolayer assay; conditions: 22Rv1, 96 h; method in brief: as §1
[21] = Cytotoxicity against human 944L cells after 4 days by modified propidium iodide monolayer assay; conditions: 96 h; method in brief: as §1
MCF7 = assay: Cytotoxicity against human MCF7 cells after 4 days by modified propidium iodide monolayer assay; conditions: MCF7, 96 h; method in brief: as §1
[22] = Cytotoxicity against human 1781L cells after 4 days by modified propidium iodide monolayer assay; conditions: 96 h; method in brief: as §1
[23] = Cytotoxicity against human 401NL cells after 4 days by modified propidium iodide monolayer assay; conditions: 96 h; method in brief: as §1
OVCAR-3 = assay: Cytotoxicity against human OVCAR-3 cells after 4 days by modified propidium iodide monolayer assay; conditions: OVCAR-3, 96 h; method in brief: as §1
SF-268 = assay: Cytotoxicity against human SF268 cells after 4 days by modified propidium iodide monolayer assay; conditions: SF-268, 96 h; method in brief: as §1
[24] = Cytotoxicity against human 520L cells after 4 days by modified propidium iodide monolayer assay; conditions: 96 h; method in brief: as §1
[25] = Cytotoxicity against human PC3M cells after 4 days by modified propidium iodide monolayer assay; conditions: PC-3M, 96 h; method in brief: as §1
T-24 = assay: Cytotoxicity against human T24 cells after 4 days by modified propidium iodide monolayer assay; conditions: T-24, 96 h; method in brief: as §1

O=C1NCCc2cc(Br)c(c(Br)c2)Oc2cc(cc(Br)c2O)CCNC(=O)/C(=N/O)C(O)c2cc(Br)c(c(Br)c2)Oc2cc(cc(Br)c2O)C/C1=N\O (stereo not drawn) [BASTADIN 24]
IC50 [1]: 1.62 µg/mL (≈ 1.45 µM)
IC70 [1]: 3.64 µg/mL (≈ 3.27 µM)
IC90 [1]: 8.17 µg/mL (≈ 7.33 µM)
IC50 [2]: 1.58 µg/mL (≈ 1.42 µM)
IC70 [2]: 3.66 µg/mL (≈ 3.29 µM)
IC90 [2]: 8.46 µg/mL (≈ 7.59 µM)
IC50 [3]: 3.79 µg/mL (≈ 3.4 µM)
IC70 [3]: 5.95 µg/mL (≈ 5.34 µM)
IC90 [3]: 9.35 µg/mL (≈ 8.39 µM)
IC50 [4]: 1.7 µg/mL (≈ 1.53 µM)
IC70 [4]: 3.61 µg/mL (≈ 3.24 µM)
IC90 [4]: 7.68 µg/mL (≈ 6.89 µM)
IC50 [5]: 4.19 µg/mL (≈ 3.76 µM)
IC70 [5]: 6.16 µg/mL (≈ 5.53 µM)
IC90 [5]: 9.08 µg/mL (≈ 8.15 µM)
IC50 [6]: 2.77 µg/mL (≈ 2.49 µM)
IC70 [6]: 4.73 µg/mL (≈ 4.25 µM)
IC90 [6]: 8.07 µg/mL (≈ 7.24 µM)
IC50 (HT-29): 2 µg/mL (≈ 1.8 µM)
IC70 (HT-29): 3.85 µg/mL (≈ 3.46 µM)
IC90 (HT-29): 7.44 µg/mL (≈ 6.68 µM)
IC50 [7]: 1.22 µg/mL (≈ 1.1 µM)
IC70 [7]: 3.24 µg/mL (≈ 2.91 µM)
IC90 [7]: 8.63 µg/mL (≈ 7.75 µM)
IC50 [8]: 1.51 µg/mL (≈ 1.36 µM)
IC70 [8]: 3.43 µg/mL (≈ 3.08 µM)
IC90 [8]: 7.81 µg/mL (≈ 7.01 µM)
IC50 [9]: 3.81 µg/mL (≈ 3.42 µM)
IC70 [9]: 5.91 µg/mL (≈ 5.31 µM)
IC90 [9]: 9.16 µg/mL (≈ 8.22 µM)
IC50 [10]: 0.37 µg/mL (≈ 0.332 µM)
IC70 [10]: 0.63 µg/mL (≈ 0.566 µM)
IC90 [10]: 1.67 µg/mL (≈ 1.5 µM)
IC50 [11]: 2.56 µg/mL (≈ 2.3 µM)
IC70 [11]: 4.9 µg/mL (≈ 4.4 µM)
IC90 [11]: 9.37 µg/mL (≈ 8.41 µM)
IC50 [12]: 2.42 µg/mL (≈ 2.17 µM)
IC70 [12]: 4.38 µg/mL (≈ 3.93 µM)
IC90 [12]: 7.9 µg/mL (≈ 7.09 µM)
IC50 (LNCaP): 2.47 µg/mL (≈ 2.22 µM)
IC70 (LNCaP): 4.59 µg/mL (≈ 4.12 µM)
IC90 (LNCaP): 8.56 µg/mL (≈ 7.68 µM)
IC50 [13]: 2.18 µg/mL (≈ 1.96 µM)
IC70 [13]: 4.58 µg/mL (≈ 4.11 µM)
IC90 [13]: 9.64 µg/mL (≈ 8.65 µM)
IC50 (PANC-1): 4.23 µg/mL (≈ 3.8 µM)
IC70 (PANC-1): 6.31 µg/mL (≈ 5.66 µM)
IC90 (PANC-1): 9.41 µg/mL (≈ 8.45 µM)
IC50 [14]: 1.4 µg/mL (≈ 1.26 µM)
IC70 [14]: 3.3 µg/mL (≈ 2.96 µM)
IC90 [14]: 7.74 µg/mL (≈ 6.95 µM)
IC50 [15]: 6.08 µg/mL (≈ 5.46 µM)
IC70 [15]: 11.3 µg/mL (≈ 10.2 µM)
IC90 [15]: 21.1 µg/mL (≈ 18.9 µM)
IC50 [16]: 1.5 µg/mL (≈ 1.35 µM)
IC70 [16]: 3.36 µg/mL (≈ 3.02 µM)
IC90 [16]: 7.54 µg/mL (≈ 6.77 µM)
IC50 (NCI-H460): 4.31 µg/mL (≈ 3.87 µM)
IC70 (NCI-H460): 6.08 µg/mL (≈ 5.46 µM)
IC90 (NCI-H460): 8.57 µg/mL (≈ 7.69 µM)
IC50 (DU-145): 0.96 µg/mL (≈ 0.862 µM)
IC70 (DU-145): 2.59 µg/mL (≈ 2.32 µM)
IC90 (DU-145): 7.04 µg/mL (≈ 6.32 µM)
IC50 [17]: 2.68 µg/mL (≈ 2.41 µM)
IC70 [17]: 4.88 µg/mL (≈ 4.38 µM)
IC90 [17]: 8.87 µg/mL (≈ 7.96 µM)
IC50 [18]: 0.59 µg/mL (≈ 0.53 µM)
IC70 [18]: 2.02 µg/mL (≈ 1.81 µM)
IC90 [18]: 14.9 µg/mL (≈ 13.4 µM)
IC50 [19]: 2.64 µg/mL (≈ 2.37 µM)
IC70 [19]: 5.42 µg/mL (≈ 4.87 µM)
IC90 [19]: 11.1 µg/mL (≈ 10 µM)
IC50 [20]: 2.64 µg/mL (≈ 2.37 µM)
IC70 [20]: 4.6 µg/mL (≈ 4.13 µM)
IC90 [20]: 8.01 µg/mL (≈ 7.19 µM)
IC50 (HCT-116): 3.87 µg/mL (≈ 3.47 µM)
IC70 (HCT-116): 5.71 µg/mL (≈ 5.13 µM)
IC90 (HCT-116): 8.4 µg/mL (≈ 7.54 µM)
IC50 (CWR22R): 0.46 µg/mL (≈ 0.413 µM)
IC70 (CWR22R): 0.96 µg/mL (≈ 0.862 µM)
IC90 (CWR22R): 5.75 µg/mL (≈ 5.16 µM)
IC50 [21]: 2.28 µg/mL (≈ 2.05 µM)
IC70 [21]: 4.54 µg/mL (≈ 4.08 µM)
IC90 [21]: 9.02 µg/mL (≈ 8.1 µM)
IC50 (MCF7): 1.46 µg/mL (≈ 1.31 µM)
IC70 (MCF7): 3.37 µg/mL (≈ 3.03 µM)
IC90 (MCF7): 7.78 µg/mL (≈ 6.98 µM)
IC50 [22]: 2.88 µg/mL (≈ 2.59 µM)
IC70 [22]: 4.94 µg/mL (≈ 4.43 µM)
IC90 [22]: 8.5 µg/mL (≈ 7.63 µM)
IC50 [23]: 0.55 µg/mL (≈ 0.494 µM)
IC70 [23]: 0.87 µg/mL (≈ 0.781 µM)
IC90 [23]: 8.58 µg/mL (≈ 7.7 µM)
IC50 (OVCAR-3): 3.66 µg/mL (≈ 3.29 µM)
IC70 (OVCAR-3): 5.72 µg/mL (≈ 5.13 µM)
IC90 (OVCAR-3): 8.94 µg/mL (≈ 8.02 µM)
IC50 (SF-268): 0.38 µg/mL (≈ 0.341 µM)
IC70 (SF-268): 0.61 µg/mL (≈ 0.548 µM)
IC90 (SF-268): 0.96 µg/mL (≈ 0.862 µM)
IC50 [24]: 2.6 µg/mL (≈ 2.33 µM)
IC70 [24]: 4.56 µg/mL (≈ 4.09 µM)
IC90 [24]: 7.99 µg/mL (≈ 7.17 µM)
IC50 [25]: 1.29 µg/mL (≈ 1.16 µM)
IC70 [25]: 3.03 µg/mL (≈ 2.72 µM)
IC90 [25]: 7.11 µg/mL (≈ 6.38 µM)
IC50 (T-24): 0.79 µg/mL (≈ 0.709 µM)
IC70 (T-24): 2.19 µg/mL (≈ 1.97 µM)
IC90 (T-24): 6.24 µg/mL (≈ 5.6 µM)

From ChEMBL document CHEMBL1144839, “Cytotoxic bastadin 24 from the Australian sponge Ianthella quadrangulata” (J Nat Prod, 2008)
